Here are results for three compounds from ChEMBL document CHEMBL4007420, “Structural Optimization and Pharmacological Evaluation of Inhibitors Targeting Dual-Specificity Tyrosine Phosphorylation-Regulated Kinases (DYRK) and CDC-like kinases (CLK) in Glioblastoma” (J Med Chem, 2017).

Activity calls are given as the source filed them. The rule behind the calls is not given here. Bounds are passed on as bounds.

For assay [1], the target named is T1, Dual specificity tyrosine-phosphorylation-regulated kinase 3 (Homo sapiens, UniProt O43781).
T1 sequence (O43781 whole entry): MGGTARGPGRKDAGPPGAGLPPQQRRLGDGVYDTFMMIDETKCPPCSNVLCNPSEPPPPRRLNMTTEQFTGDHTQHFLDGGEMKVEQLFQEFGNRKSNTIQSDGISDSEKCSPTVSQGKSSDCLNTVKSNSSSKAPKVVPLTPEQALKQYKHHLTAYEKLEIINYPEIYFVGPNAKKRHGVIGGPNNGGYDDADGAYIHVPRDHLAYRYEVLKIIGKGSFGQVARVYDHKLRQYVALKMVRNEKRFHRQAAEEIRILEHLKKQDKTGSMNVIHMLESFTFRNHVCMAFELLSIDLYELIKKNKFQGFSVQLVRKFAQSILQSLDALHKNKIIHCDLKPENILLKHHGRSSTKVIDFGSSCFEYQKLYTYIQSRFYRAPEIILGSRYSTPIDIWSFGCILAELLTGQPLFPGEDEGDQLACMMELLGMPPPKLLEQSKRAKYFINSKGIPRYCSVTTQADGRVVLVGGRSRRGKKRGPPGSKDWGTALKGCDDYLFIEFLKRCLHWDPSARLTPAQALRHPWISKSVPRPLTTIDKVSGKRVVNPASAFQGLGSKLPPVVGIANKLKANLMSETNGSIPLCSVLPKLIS
Nature of the assay: Inhibition of full-length recombinant human GST-tagged DYRK3 expressed in Escherichia coli using woodtide as substrate after 30 mins in presence of [gamma-33P]ATP.

Assay [2] has as its target T2, Dual specificity tyrosine-phosphorylation-regulated kinase 4 (Homo sapiens, UniProt Q9NR20).
T2 sequence (Q9NR20 whole entry): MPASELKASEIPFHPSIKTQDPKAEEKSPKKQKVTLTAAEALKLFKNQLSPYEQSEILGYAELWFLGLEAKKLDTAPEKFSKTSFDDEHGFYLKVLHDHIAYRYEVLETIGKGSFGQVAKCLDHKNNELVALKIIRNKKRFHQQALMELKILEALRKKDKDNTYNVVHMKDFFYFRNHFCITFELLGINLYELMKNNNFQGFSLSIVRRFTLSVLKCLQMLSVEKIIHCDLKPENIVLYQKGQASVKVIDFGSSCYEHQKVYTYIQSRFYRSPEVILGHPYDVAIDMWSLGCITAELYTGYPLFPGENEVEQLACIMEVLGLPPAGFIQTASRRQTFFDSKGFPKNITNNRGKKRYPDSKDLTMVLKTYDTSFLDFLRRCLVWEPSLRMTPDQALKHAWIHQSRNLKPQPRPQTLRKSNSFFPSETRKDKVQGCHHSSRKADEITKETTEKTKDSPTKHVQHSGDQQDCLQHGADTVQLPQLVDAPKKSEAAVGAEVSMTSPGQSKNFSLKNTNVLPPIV
Nature of the assay: Inhibition of full-length recombinant human GST-tagged DYRK4 expressed in baculovirus infected insect cells using DYRKtide as substrate after 5 mins in presence of [gamma-33P]ATP by liquid scintillation counting.

Assay [3] is described as follows: Cytotoxicity against patient-derived JK2 cells assessed as reduction in cell viability after 3 days by Alamar blue assay. It is filed as functional, cell-based. Conditions: Homo sapiens, JK2, 72 h. The essentials: (§1)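 The patient-derived glioblastoma lines were grown as stem cells under defined conditions to keep the phenotype and genotype of the resected tumours. Viability after treatment was read with Alamar blue.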

The subject of assay [4] is U-251. Nature of the assay: Antiinvasive activity in human U251 cells assessed as velocity of invasion at 1 uM measured up to 20 hrs by matrigel assay (reference value: 1151 to 1710 micrometer/hr). Format: functional.
The subject of assay [5] is U-251. Kind of assay: Antimigratory activity in human U251 cells assessed as velocity of migration at 1 uM measured up to 20 hrs by wound scratch assay (reference value: 2159 to 2653 micrometer/hr). It is filed as functional. The essentials: (§2)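 Wound-healing migration assay: cell movement across the wound is measured as velocity (µm/h). Compounds were tested at 0, 1.0, 5.0 and 10.0 µM. Values are mean ± SEM of 3 independent experiments.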

Assay [6] has as its system A 172. Kind of assay: Antiinvasive activity in human A172 cells assessed as velocity of invasion at 1 uM measured up to 20 hrs by matrigel assay (reference value: 2659 to 3047 micrometer/hr). Format: functional.
Assay [7] is filed under the species Homo sapiens. Kind of assay: Inhibition of tubulin (unknown origin) polymerization.
Assay [8] deals with U-251. Kind of assay: Antimigratory activity in human U251 cells assessed as velocity of migration at 10 uM measured up to 20 hrs by wound scratch assay (reference value: 2159 to 2653 micrometer/hr). It is filed as functional. Put shortly: as §2
Assay [9] deals with T3, Dual specificity tyrosine-phosphorylation-regulated kinase 2 (Homo sapiens, UniProt Q92630).
T3 sequence (Q92630 whole entry): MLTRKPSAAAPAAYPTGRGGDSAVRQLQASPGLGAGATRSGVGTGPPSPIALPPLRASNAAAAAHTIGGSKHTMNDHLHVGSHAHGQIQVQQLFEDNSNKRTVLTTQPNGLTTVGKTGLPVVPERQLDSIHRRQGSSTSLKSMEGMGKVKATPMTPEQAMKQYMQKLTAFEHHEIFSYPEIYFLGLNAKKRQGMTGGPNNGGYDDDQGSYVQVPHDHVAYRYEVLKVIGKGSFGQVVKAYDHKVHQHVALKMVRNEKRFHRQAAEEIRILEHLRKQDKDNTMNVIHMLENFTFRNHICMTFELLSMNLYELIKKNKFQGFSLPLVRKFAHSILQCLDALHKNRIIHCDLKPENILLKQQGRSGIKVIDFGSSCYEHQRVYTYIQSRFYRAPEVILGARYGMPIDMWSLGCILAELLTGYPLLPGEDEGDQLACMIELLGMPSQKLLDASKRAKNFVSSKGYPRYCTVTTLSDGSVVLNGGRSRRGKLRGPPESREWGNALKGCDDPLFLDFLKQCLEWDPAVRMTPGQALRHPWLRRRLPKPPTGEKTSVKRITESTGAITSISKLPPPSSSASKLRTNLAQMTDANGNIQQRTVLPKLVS
Kind of assay: Inhibition of DYRK2 (unknown origin) using woodtide as substrate after 40 mins in presence of [gamma-33P]ATP by microbeta scintillation counting.

Assay [10] relates to A 172. Kind of assay: Antiinvasive activity in human A172 cells assessed as velocity of invasion at 5 uM measured up to 20 hrs by matrigel assay (reference value: 2659 to 3047 micrometer/hr). Format: functional.
In assay [11] the test system is A 172. Kind of assay: Antimigratory activity in human A172 cells assessed as velocity of migration at 10 uM measured up to 20 hrs by wound scratch assay (reference value: 2650 to 3123 micrometer/hr). Format: functional. The essentials:
as §2

Assay [12] addresses Dual specificity tyrosine-phosphorylation-regulated kinase 1B (Homo sapiens, UniProt Q9Y463). Nature of the assay: Inhibition of DYRK1B (unknown origin) using woodtide as substrate after 40 mins in presence of [gamma-33P]ATP by microbeta scintillation counting.
A short description of assay [13]: Antimigratory activity in patient-derived RN1 cells assessed as velocity of migration at 1 uM measured up to 20 hrs by wound scratch assay (reference value: 937 to 1174 micrometer/hr). Format: functional, Homo sapiens. The essentials:
as §2

Assay [14] is described as follows: Cytotoxicity against patient-derived RN1 cells assessed as reduction in cell viability after 3 days by Alamar blue assay. It is filed as functional, cell-based. Conditions: Homo sapiens, RN1, 72 h. Put shortly: as §1
The test system of assay [15] is A 172. Nature of the assay: Cytotoxicity against human A172 cells assessed as reduction in cell viability after 3 days by Alamar blue assay. Format: functional, cell-based. Conditions: A 172, 72 h.
For assay [16], the system named is U-251. Nature of the assay: Antimigratory activity in human U251 cells assessed as velocity of migration at 5 uM measured up to 20 hrs by wound scratch assay (reference value: 2159 to 2653 micrometer/hr). Format: functional. Put shortly: as §2
The test system of assay [17] is U-251. Kind of assay: Cytotoxicity against human U251 cells assessed as reduction in cell viability after 3 days by Alamar blue assay. Format: functional, cell-based. Conditions: U-251, 72 h.
Assay [18] concerns A 172. Nature of the assay: Antimigratory activity in human A172 cells assessed as velocity of migration at 5 uM measured up to 20 hrs by wound scratch assay (reference value: 2650 to 3123 micrometer/hr). Format: functional. The essentials:
as §2

For assay [19], the target named is Dual specificity tyrosine-phosphorylation-regulated kinase 1A (Homo sapiens, UniProt Q13627). Nature of the assay: Inhibition of DYRK1A (unknown origin) using woodtide as substrate after 10 mins in presence of [gamma-33P]ATP by microbeta scintillation counting.
Assay [20] can be described thus: Antimigratory activity in patient-derived RN1 cells assessed as velocity of migration at 10 uM measured up to 20 hrs by wound scratch assay (reference value: 937 to 1174 micrometer/hr). Format: functional, Homo sapiens. Put shortly:
as §2

The subject of assay [21] is U-251. Kind of assay: Antiinvasive activity in human U251 cells assessed as velocity of invasion at 10 uM measured up to 20 hrs by matrigel assay (reference value: 1151 to 1710 micrometer/hr). It is filed as functional.
In assay [22] the test system is U-251. Kind of assay: Antiinvasive activity in human U251 cells assessed as velocity of invasion at 5 uM measured up to 20 hrs by matrigel assay (reference value: 1151 to 1710 micrometer/hr). Format: functional.
The target of assay [23] is Dual specificity protein kinase CLK1 (Homo sapiens, UniProt P49759). Kind of assay: Inhibition of CLK1 (unknown origin) using KKGRSRSRSRSRSR as substrate after 40 mins in presence of [gamma-33P]ATP by microbeta scintillation counting. The essentials: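 CLK1 was assayed with RS peptide substrate at 100 µM ATP.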
Chain of Dual specificity protein kinase CLK1 (P49759 whole entry): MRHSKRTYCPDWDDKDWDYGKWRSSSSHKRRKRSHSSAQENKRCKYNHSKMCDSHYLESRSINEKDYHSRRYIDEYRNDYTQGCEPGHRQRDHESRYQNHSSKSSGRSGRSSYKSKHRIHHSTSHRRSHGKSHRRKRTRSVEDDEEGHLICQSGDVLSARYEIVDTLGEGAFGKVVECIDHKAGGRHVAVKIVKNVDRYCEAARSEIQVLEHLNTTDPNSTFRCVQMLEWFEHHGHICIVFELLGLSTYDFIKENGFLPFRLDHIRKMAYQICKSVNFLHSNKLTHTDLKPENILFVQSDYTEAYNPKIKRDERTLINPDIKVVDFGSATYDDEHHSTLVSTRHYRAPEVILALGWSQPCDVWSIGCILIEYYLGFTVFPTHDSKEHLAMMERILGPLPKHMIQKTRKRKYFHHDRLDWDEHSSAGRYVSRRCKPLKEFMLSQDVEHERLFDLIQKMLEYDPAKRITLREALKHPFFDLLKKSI
The subject of assay [24] is A 172. Kind of assay: Antiinvasive activity in human A172 cells assessed as velocity of invasion at 10 uM measured up to 20 hrs by matrigel assay (reference value: 2659 to 3047 micrometer/hr). It is filed as functional.
Assay [25] in a line: Cytotoxicity against patient-derived WK1 cells assessed as reduction in cell viability after 5 days by Alamar blue assay. Format: functional, cell-based. Conditions: Homo sapiens, WK1, 120 h. The essentials: as §1
Assay [26] deals with A 172. Kind of assay: Antimigratory activity in human A172 cells assessed as velocity of migration at 1 uM measured up to 20 hrs by wound scratch assay (reference value: 2650 to 3123 micrometer/hr). It is filed as functional. Put shortly:
as §2

A short description of assay [27]: Cytotoxicity against patient-derived SJH1 cells assessed as reduction in cell viability after 3 days by Alamar blue assay. Format: functional, cell-based. Conditions: Homo sapiens, SJH1, 72 h. The essentials:
as §1

Assay [28] in a line: Antimigratory activity in patient-derived RN1 cells assessed as velocity of migration at 5 uM measured up to 20 hrs by wound scratch assay (reference value: 937 to 1174 micrometer/hr). Format: functional, Homo sapiens. The essentials:
as §2

Assay [29] in a line: (§3) Anticlonogenic activity against patient-derived RN1 cells after 10 to 12 days by toluidine blue staining based assay. Format: functional, cell-based, Homo sapiens. Put shortly:
(§4)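 Cells were exposed to compound for 10 days, then colonies were fixed, stained with Toluidine Blue and counted. […] Values are mean ± SEM of 3 independent experiments, each in duplicate, with one-way ANOVA and Dunnett's test against vehicle.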

The subject of assay [30] is RN1. Described as §3. Format: functional, cell-based. Conditions: Homo sapiens. The essentials: as §4

Chain of Dual specificity tyrosine-phosphorylation-regulated kinase 1B (Q9Y463 whole entry): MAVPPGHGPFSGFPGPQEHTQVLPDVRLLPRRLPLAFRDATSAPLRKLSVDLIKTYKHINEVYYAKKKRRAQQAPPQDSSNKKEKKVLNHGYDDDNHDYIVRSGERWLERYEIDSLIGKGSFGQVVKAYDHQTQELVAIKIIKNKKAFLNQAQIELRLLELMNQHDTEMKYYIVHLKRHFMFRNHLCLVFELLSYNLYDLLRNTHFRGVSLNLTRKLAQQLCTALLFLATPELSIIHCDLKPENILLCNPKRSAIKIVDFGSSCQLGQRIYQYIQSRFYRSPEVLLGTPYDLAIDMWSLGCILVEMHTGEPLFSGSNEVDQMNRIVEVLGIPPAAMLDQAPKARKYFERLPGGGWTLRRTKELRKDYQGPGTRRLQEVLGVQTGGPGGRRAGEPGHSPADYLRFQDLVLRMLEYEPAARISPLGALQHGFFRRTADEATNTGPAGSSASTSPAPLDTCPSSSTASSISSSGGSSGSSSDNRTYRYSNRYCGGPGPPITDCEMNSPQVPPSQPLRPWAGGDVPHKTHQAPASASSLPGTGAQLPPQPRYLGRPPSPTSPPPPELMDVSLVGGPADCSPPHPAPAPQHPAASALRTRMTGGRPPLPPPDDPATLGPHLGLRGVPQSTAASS

As to `COc1ccc2c(c1)[nH]c1c(C)nccc12` [HARMINE], the values for the IC50 in assay [1] and in [2] were 410 nM and 80000 nM, respectively.

With `Nc1ccc(-c2c[nH]c3ncc(-c4ccc(O)cc4)cc23)cc1`, the EC50 in assay [3], in [14], in assay [15], in assay [17], in assay [25] and in assay [27] was above 50000 nM in each case. The Activity in assay [4] came out at 1451 um/hr; in assay [5], 2331 um/hr; in assay [6] it was 2411 um/hr; in assay [8] it was 2702 um/hr; in assay [10] it was 2232 um/hr; in assay [11], 2827 um/hr. Also, the Activity is 1070 um/hr in [13]; 2370 um/hr in assay [16]; 3065 um/hr in assay [18]; 791 um/hr in assay [20]; 1380 um/hr in assay [21]; 1481 um/hr in assay [22]. For the same compound, the Activity in [24] is listed as 2707 um/hr; in assay [26], 3123 um/hr; in assay [28], 929 um/hr. In assay [7], the inhibition entry was “inactive”. Besides, the IC50 in assay [9], in assay [12], in assay [19] and in assay [23] was above 1000 nM each time.

Regarding `CC(=O)Nc1ccc(-c2cnc3[nH]cc(-c4ccc(O)cc4)c3c2)cc1`, the EC50 in [3] is 8600 nM; in [14], 2100 nM; in [15] it was 1600 to 4600 nM; in [17], 1600 to 4600 nM; in [29] it was 2100 nM; in [25], 900 nM. The EC50 in assay [27] was 5100 nM. Further, the Activity stood at 736 um/hr in assay [4]; 1125 um/hr in assay [5]; 2731 um/hr in assay [6]; 111 um/hr in [8]; 2027 um/hr in assay [10]; 651 um/hr in assay [11]. Besides, the Activity in assay [13] is 332 um/hr; in [16], 173 um/hr; in assay [18], 2296 um/hr; in [20], 196 um/hr; in assay [30], “Dose-dependent effect”; in assay [21], -118 um/hr. The Activity in [22] came to 34 um/hr; in [24], 1718 um/hr; in assay [26] it was 2891 um/hr; in [28], 210 um/hr. Moreover, the inhibition result in assay [7] is “inactive”. The IC50 in assay [9] was 536 nM; in assay [12], 38 nM; in [19], 6.6 nM; in assay [23], 35 nM.
